Experimental data published in publication PMC9095748 (The Journal of Biological Chemistry, 2022).
≈ marks a conversion by molar mass, not a printed value. Where “and” joins values, the source holds several entries; their conditions need not be identical. Equal values may be shown once.

Experiments:
[1] = target: T1, hGLP1R (Homo sapiens, UniProt P43220); assay: GLP1R internalization in hGLP1R-GFP transfected HepG2 cells; format: cell-based; conditions: for GLP1R internalization: 50 μM, 1 h, hGLP1R-GFP transfected HepG2 cells
T1 sequence (P43220 24-463): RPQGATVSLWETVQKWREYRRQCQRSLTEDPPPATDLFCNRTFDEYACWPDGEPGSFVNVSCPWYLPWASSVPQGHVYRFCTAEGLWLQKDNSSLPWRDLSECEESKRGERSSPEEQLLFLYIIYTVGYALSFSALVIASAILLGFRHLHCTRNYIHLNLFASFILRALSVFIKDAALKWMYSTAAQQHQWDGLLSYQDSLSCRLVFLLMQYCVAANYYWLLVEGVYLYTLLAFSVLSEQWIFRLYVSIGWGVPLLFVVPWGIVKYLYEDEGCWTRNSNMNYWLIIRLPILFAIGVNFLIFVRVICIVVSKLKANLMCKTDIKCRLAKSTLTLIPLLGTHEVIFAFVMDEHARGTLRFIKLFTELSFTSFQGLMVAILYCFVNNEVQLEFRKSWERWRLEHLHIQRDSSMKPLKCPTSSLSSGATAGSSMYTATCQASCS
How it was run: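 HepG2 cells lipofected with hGLP1R-spark-GFP, then treated 1 h with test compound (50 µM), Ex-4 (20 nM, positive control) or DMSO. For antagonism, Ex-9 (300 nM) added 15 min before. Washed in PBS and formalin-fixed. Surface labelled with sulfo-NHS-biotin (1 mg/ml, 30 min, 4 °C), washed in 100 mM glycine, PFA-fixed, blocked in 1% BSA and stained with Texas-Red-avidin (5 µg/ml, 30 min). Internalization read by confocal microscopy.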

[2] = target: T1, hGLP1R; assay: cAMP Glo assay in hGLP1R-transfected 293A cells; format: cell-based
How it was run: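 293A cells transiently lipofected with hGLP1R at 70% confluency. Seeded 4 h later at 5×10^4 cells/well and left overnight. Treated 4 h with DMSO or test compound at 0.5, 10, 20, 100, 200, 300, 500, 1000 and 2000 nM. Cells lysed and cAMP read by cAMP-Glo luminescence. EC50 from curve fitting; n = 3/group.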

[3] = test system: PKA; assay: PKA activity ELISA in hGLP1R transfected 293A cells; format: cell-based, human; conditions: PK2 50 μM, 45 min, vs DMSO
How it was run: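 293A cells lipofected with hGLP1R-spark-GFP. After 48 h, seeded at 1.0×10^4 cells/well. Next day treated with test compound (50 μM) or DMSO for 45 min in serum-free medium. PKA activity read by an ELISA on immobilized PKA substrate, per the kit protocol.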

[4] = test system: CREB phosphorylation at Ser133; assay: CREB phosphorylation, Western blot in HepG2 cells; format: cell-based, human; conditions: PK2 50 μM, 1 hr, serum-starved HepG2 cells, vs DMSO
[5] = test system: INS-1 cells; assay: Insulin secretion assay in INS-1 cells; format: cell-based, rat; conditions: high glucose 16.7 mM, 1.5 h
How it was run: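 INS-1 cells seeded, then held 16 h in 5 mM glucose medium and 1.5 h in 2.5 mM glucose. Treated 1.5 h with test compound or DMSO vehicle at 16.7 mM glucose. Supernatant insulin measured by rat insulin ELISA and normalized to total protein. n = 3/group.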

[6] = Pharmacokinetics after single oral dose in BALB/c mice; format: in vivo
How it was run: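 Male BALB/c mice (5-6 weeks, 25 ± 2 g) given a single oral dose of 25 mg/kg and killed at 5 min to 24 h. Plasma extracted with acetonitrile:methanol (1:1) and run on reverse-phase C18 HPLC at 28 °C. Mobile phase 0.1% TFA water/acetonitrile (40:60) at 1 ml/min, fluorescence detection (ex 350 nm, em 497 nm). Quantified from peak-area standard curve; PK parameters by standard methods.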

[7] = Tissue distribution after oral administration in mice; format: in vivo, BALB/c mice; conditions: 2 h after oral administration
How it was run: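 Male BALB/c mice dosed orally at 25 mg/kg. Organs (pancreas, heart, brain, lung, spleen, kidney, liver) collected 2 h after dosing and homogenized. Extracted with acetonitrile:methanol (1:1) and run on reverse-phase C18 HPLC with 0.1% TFA water/acetonitrile (40:60) and fluorescence detection (ex 350 nm, em 497 nm). Quantified against a standard curve.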

[8] = Safety observation in BALB/c mice over 30 days of treatment; format: in vivo; conditions: 25 mg/kg
[9] = test system: STZ-induced diabetic mouse model; assay: STZ-induced diabetic mouse model; format: in vivo, BALB/c mice
How it was run: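 Male BALB/c mice, 6-7 weeks old, acclimated 1 week, on chow. STZ 65 mg/kg in citrate buffer pH 4.0 given IP for 5 days after overnight fast. Test compound 25 mg/kg oral in CMC for 18 days, starting 3 days before or 1 day after STZ. Controls received 0.25% CMC with or without STZ. Tail-vein glucose taken on alternate days, body weight on random days. Pancreas sections stained for insulin/Ki67 and insulin/TUNEL; n ≥ 5/group.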

[10] = test system: TXNIP promoter; assay: TXNIP promoter-luciferase activity assay in INS-1 cells; format: cell-based, rat; conditions: PK2 50 μM, 45 min, INS-1 cells transfected with TXNIP promoter-luciferase construct
[11] = test system: TXNIP; assay: TXNIP protein expression, Western blot in INS-1 cells; format: cell-based, rat; conditions: PK2 30 min
How it was run: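 INS-1 cells treated with test compound or DMSO vehicle for 30 min. Lysed in RIPA buffer with protease and phosphatase inhibitors, protein measured by BCA, and reduced at 95 °C for 5 min. Run on 4-10% SDS-PAGE and blotted to PVDF. Blocked in 5% BSA or milk, then probed with anti-TXNIP and HRP-conjugated secondary in TBST with 5% BSA.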

[12] = Solubility in DMSO; format: physicochemical
[13] = BALB/c mice, oral, single dose 25 mg/kg, plasma
[14] = male, BALB/c, mouse, plasma, po, 25 mg/kg

With “6-((1-(4-methoxybenzyl)-1H-1,2,3-triazol-4-yl)methyl)-6H-indolo[2,3-b]quinoxaline [PK4]” the GLP1R internalization [1] was “rapidly internalized GLP1R receptors”.

For `O=[N+]([O-])c1ccc(Cn2cc(Cn3c4ccccc4c4nc5ccccc5nc43)nn2)cc1` [PK2, 6-((1-(4-nitrobenzyl)-1H-1,2,3-triazol-4-yl)methyl)-6H-indolo[2,3-b]quinoxaline], the GLP1R internalization [1] was “rapidly internalized GLP1R receptors”, the EC50 [2] was 43.7 nM and the “Increment in PKA activity” value [3] was 1.6 fold. The “Increase in CREB phosphorylation at Ser133” value [4] was 1.7 fold, the “Increase in insulin secretion” value [5] was 1.45 fold and the “Plasma clearance (CL)” value ([6]; BALB/c mice, oral, single dose 25 mg/kg) was 7.79 L/h. For the same molecule, the “AUMC (0-t)” value [6, 13] was 13,601.58 ng h/ml, the Area of last [6, 13] was 320.1451 ng·h/mL and the “Cl (Clearance)” value [6, 13] was 7.7875 L/h. For the same molecule, the “K (Eliminatory rate constant)” value [6, 13] was 0.2003 h⁻¹, the “VD (Apparent volume of distribution)” value ([6]; BALB/c mice, oral, single dose 25 mg/kg, plasma, 25 mg/kg) was 38.88 L and 38.882 L and the AUC(0-t) [6, 14] was 3210 ng·h/mL. For the same molecule, the Cmax [6, 14] was 787 ng/mL, the Tmax [6, 14] was 1 h and the half-life ([6]; male, BALB/c, mouse, plasma, po, 25 mg/kg, t1/2 (Elimination half life), BALB/c mice, single dose 25 mg/kg) was 288 min. For the same molecule, the “Tissue distribution: brain” value [7] was “A small amount of PK2 was detectable”, the “Tissue distribution: heart, lungs, and spleen” value [7] was “no traces” and the “Tissue distribution: liver, kidney, and pancreas” value [7] was “distributed highly”. For the same molecule, the “Abnormal behavior or acute toxicity” value [8] was “no abnormal behavior or acute toxicity was observed”, the “Recovery of serum insulin levels” value ([9]; PK2-treated groups, 25 mg/kg oral, end of study, vs STZ group) was “up to 6 fold” and the “Enhancement of β-cell proliferation (Ki67)” value ([9]; PK2 groups, Ki67 in insulin-positive islet cells) was 1.7 fold. The Pancreas weight ([9]; PK2 groups, at termination of the study) was “protection in pancreas weight”, the Body weight ([9]; STZ mice, PK2 25 mg/kg oral, compared to STZ only) was “increased body weight” and the “Reduction of number of TUNEL-positive cells in pancreatic islets” value ([9]; both PK2 groups compared to STZ group) was 3 fold. For the same molecule, the “Preservation of β-cell mass” value ([9]; pre-PK2 and post-PK2 groups compared to STZ, insulin immunohistochemistry) was 4 fold, the “Islets area (H&E)” value ([9]; pre-PK2 and post-PK2 groups vs STZ group) was “significantly bigger islets area” and the “Reduction of plasma glucose levels” value ([9]; pre-PK2 and post-PK2 groups, 25 mg/kg oral, compared to STZ only) was 1.4 fold. The TXNIP promoter activity [10] was “attenuates TXNIP promoter activity”, the TXNIP protein expression [11] was “downregulates TXNIP” and the solubility [12] was 10000 µg/mL (≈ 23 mM).

For `Cc1ccc(Cn2cc(Cn3c4ccccc4c4nc5ccccc5nc43)nn2)cc1` [PK3, 6-((1-(4-methylbenzyl)-1H-1,2,3-triazol-4-yl)methyl)-6H-indolo[2,3-b]quinoxaline], the GLP1R internalization [1] was “rapidly internalized GLP1R receptors”.

In the case of “Exendin (9–39) [Ex-9, reference compound]”, the “Effect of antagonist on PK2-mediated GLP1R internalization” value ([1]; Ex-9 300 nM for 15 min, then PK2 50 μM for 1 h, HepG2 cells) is reported as “blocking PK2-mediated GLP1R internalization”.
